Laboratory results published in ChEMBL document CHEMBL1122229, “alpha-adrenoreceptor reagents. 1. Synthesis of some 1,4-benzodioxans as selective presynaptic alpha 2-adrenoreceptor antagonists and potential antidepressants” (J Med Chem, 1983).
Activity calls are given as the source filed them. No cut-off for these calls is given here.

Legend:
[1] = biological target: T1, Adrenergic receptor alpha-1 (Rattus norvegicus) (UniProt P15823+P23944+P43140); test: In vitro postsynaptic antagonist potency at alpha-1 adrenergic receptor in rat anococcygeus relative to compound 5 (RX781094); IA means compound is inactive.; type: functional
[2] = biological target: T1, Adrenergic receptor alpha-1 (Rattus norvegicus); test: In vitro postsynaptic agonist potency at alpha-1 adrenergic receptor in rat anococcygeus muscle relative to phenylephrine; IA means inactive.; type: functional, tissue-based
Method in brief: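 Rat anococcygeus muscle (male Sprague–Dawley rats, 200–250 g) suspended at 0.5 g initial tension in a 50-mL organ bath. […] Standard dose-response curves were run before and after the analogue's curve.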

[3] = biological target: T2, Adrenergic receptor alpha-2 (Rattus norvegicus) (UniProt P22086+P19328+P22909); test: In vitro presynaptic agonist potency at alpha-2 adrenergic receptor in rat or mouse vas deferens relative to clonidine; type: functional, tissue-based
Method in brief: (§1)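 Field-stimulated rat or mouse vas deferens under 0.5 g tension, at 0.1 Hz with 3-ms pulses, 30 °C, gassed with 95% O2/5% CO2. Contractions were recorded isometrically. Standard dose-response curves were run before and after each analogue curve. Potency was expressed relative to the standard in the same experiment.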

[4] = test system: Alpha-2 adrenergic receptor (Rattus norvegicus); test: In vitro presynaptic agonist potency at alpha-2 adrenergic receptor in rat or mouse vas deferens relative to clonidine; IA means inactive
[5] = biological target: T1, Adrenergic receptor alpha-1 (Rattus norvegicus); test: In vitro postsynaptic agonist potency at alpha-1 adrenergic receptor in rat anococcygeus muscle relative to phenylephrine; type: functional, tissue-based
[6] = biological target: T1, Adrenergic receptor alpha-1 (Rattus norvegicus); test: In vitro postsynaptic antagonist potency at alpha-1 adrenergic receptor in rat anococcygeus relative to compound 5 (RX781094); type: functional
[7] = biological target: T3, Adenosine receptor A2b (Rattus norvegicus) (UniProt P29276); test: In vitro presynaptic agonist potency at Alpha-2 adrenergic receptor in rat or mouse vas deferens relative to clonidine; IA means inactive; type: functional, tissue-based; method in brief: as §1
T3 sequence (whole entry): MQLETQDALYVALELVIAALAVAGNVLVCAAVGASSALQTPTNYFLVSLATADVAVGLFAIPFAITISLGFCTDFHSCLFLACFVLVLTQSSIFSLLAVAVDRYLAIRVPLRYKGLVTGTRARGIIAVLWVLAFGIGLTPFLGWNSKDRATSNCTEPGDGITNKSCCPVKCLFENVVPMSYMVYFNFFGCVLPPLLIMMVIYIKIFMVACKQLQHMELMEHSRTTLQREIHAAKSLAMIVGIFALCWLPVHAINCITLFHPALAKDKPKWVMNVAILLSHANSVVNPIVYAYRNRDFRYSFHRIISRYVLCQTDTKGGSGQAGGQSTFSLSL

[8] = biological target: T1, Adrenergic receptor alpha-1 (Rattus norvegicus); test: In vitro postsynaptic antagonist potency at alpha-1 adrenergic receptor in rat anococcygeus.; type: functional
[9] = test system: Alpha-1 adrenergic receptor (Rattus norvegicus); test: In vitro postsynaptic agonist potency at alpha-1 adrenergic receptor in rat anococcygeus.
[10] = biological target: T3, Adenosine receptor A2b (Rattus norvegicus); test: In vitro presynaptic antagonist potency at alpha-2 adrenergic receptor in rat or mouse vas deferens; IA means inactive; type: functional
Method in brief: (§2)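 Prostatic half of vas deferens from male Sprague–Dawley rats (200–250 g; Krebs, 30 °C, 95% O2/5% CO2, 0.1 Hz, 3-ms, 40 V) or from mice (magnesium-free Krebs, 100–140 V). Tension 0.5 g; isometric twitch recording. […] The concentration giving 50% reversal of the inhibition was compared with standard 5 in the same tissue.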

[11] = biological target: T4, Adrenergic receptor alpha-1 (Rattus norvegicus, UniProt P15823+P23944+P43140); test: alpha-1 adrenergic receptor pA2 value against norepinephrine in vitro experiment in rat anococcygeus
T4 sequence (P15823 whole entry): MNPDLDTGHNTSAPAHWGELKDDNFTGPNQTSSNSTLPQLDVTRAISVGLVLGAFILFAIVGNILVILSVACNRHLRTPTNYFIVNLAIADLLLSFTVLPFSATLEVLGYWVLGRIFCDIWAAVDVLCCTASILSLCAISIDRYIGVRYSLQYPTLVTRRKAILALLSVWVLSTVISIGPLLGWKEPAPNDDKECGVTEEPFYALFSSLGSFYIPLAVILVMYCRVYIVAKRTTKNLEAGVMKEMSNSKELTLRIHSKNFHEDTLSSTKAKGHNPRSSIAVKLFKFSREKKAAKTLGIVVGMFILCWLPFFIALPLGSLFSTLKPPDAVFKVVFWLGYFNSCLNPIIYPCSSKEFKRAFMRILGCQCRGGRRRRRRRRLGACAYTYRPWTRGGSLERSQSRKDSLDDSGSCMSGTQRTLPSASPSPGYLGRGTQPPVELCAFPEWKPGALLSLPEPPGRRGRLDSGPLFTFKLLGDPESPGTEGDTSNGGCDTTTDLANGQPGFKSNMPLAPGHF
T4 sequence (P23944 whole entry): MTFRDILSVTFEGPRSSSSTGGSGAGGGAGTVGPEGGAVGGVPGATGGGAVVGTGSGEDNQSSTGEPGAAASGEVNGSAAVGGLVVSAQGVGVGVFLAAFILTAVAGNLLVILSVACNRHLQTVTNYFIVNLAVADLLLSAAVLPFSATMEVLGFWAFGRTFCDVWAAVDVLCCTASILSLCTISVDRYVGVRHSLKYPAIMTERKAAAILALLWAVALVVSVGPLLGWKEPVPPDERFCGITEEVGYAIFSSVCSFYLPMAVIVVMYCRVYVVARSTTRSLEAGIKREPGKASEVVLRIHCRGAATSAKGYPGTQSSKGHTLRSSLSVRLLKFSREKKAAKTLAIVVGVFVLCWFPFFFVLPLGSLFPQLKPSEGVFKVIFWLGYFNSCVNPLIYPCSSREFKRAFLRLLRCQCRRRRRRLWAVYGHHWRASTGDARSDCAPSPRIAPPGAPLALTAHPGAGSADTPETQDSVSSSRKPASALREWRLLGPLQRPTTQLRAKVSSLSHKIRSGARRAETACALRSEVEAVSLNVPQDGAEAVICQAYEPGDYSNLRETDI
T4 sequence (P43140 whole entry): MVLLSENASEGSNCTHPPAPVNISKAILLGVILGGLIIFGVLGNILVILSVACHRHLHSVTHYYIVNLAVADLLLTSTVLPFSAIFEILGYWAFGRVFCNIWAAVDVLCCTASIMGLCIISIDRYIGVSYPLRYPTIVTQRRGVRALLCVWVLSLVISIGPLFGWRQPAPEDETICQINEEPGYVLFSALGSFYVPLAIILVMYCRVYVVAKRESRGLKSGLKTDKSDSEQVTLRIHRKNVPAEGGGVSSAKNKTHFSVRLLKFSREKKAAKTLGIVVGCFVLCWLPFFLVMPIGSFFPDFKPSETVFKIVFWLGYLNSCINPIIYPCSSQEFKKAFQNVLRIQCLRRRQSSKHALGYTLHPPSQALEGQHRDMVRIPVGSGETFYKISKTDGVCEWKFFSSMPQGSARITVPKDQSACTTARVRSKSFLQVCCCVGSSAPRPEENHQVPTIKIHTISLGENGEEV

[12] = biological target: T5, Adrenergic receptor alpha-2 (Rattus norvegicus, UniProt P22086+P19328+P22909); test: Alpha-2 adrenergic receptor pA2 value against clonidine in vitro experiment in rat vas deferens; type: tissue-based
T5 sequence (P22086 whole entry): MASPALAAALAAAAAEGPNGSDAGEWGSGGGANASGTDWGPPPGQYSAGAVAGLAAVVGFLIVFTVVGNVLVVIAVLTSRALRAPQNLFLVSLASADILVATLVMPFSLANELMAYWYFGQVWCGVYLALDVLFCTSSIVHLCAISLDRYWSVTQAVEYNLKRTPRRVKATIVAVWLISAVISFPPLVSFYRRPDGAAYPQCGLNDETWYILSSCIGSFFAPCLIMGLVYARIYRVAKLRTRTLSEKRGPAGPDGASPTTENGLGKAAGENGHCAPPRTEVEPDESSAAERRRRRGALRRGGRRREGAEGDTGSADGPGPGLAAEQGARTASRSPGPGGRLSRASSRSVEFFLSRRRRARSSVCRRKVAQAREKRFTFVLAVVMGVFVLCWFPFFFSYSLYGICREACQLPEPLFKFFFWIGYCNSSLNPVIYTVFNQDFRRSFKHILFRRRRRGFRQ
T5 sequence (P19328 whole entry): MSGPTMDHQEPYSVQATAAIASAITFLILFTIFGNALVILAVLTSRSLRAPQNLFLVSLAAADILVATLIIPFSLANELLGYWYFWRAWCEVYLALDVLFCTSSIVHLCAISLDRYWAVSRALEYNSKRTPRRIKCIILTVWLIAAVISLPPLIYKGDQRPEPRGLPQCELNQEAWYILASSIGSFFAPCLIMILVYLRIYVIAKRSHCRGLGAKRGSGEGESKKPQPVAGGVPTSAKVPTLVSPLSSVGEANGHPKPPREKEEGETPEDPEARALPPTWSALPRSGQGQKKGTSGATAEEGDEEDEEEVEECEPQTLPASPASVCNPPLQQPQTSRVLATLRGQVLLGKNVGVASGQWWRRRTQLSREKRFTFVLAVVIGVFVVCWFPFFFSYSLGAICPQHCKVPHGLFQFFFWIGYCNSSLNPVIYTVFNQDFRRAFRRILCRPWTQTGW
T5 sequence (P22909 whole entry): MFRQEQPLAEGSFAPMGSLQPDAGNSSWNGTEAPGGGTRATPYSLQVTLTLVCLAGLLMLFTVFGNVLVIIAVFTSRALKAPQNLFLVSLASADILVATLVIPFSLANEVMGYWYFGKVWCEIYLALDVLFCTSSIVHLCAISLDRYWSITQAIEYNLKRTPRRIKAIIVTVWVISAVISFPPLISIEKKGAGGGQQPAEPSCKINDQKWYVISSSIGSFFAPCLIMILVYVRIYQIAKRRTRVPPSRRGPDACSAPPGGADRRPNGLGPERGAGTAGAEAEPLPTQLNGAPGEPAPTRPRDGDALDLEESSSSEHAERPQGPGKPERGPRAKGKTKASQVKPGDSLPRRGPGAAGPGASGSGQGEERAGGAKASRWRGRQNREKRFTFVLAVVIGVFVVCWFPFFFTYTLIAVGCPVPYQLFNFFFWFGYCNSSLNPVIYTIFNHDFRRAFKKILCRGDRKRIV
Method in brief: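 pA2 was obtained by Arunlakshana–Schild analysis at postsynaptic α1 (anococcygeus) or presynaptic α2 (vas deferens) sites. Values are mean ± SEM of at least six experiments.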

[13] = biological target: T2, Adrenergic receptor alpha-2 (Rattus norvegicus); test: In vitro presynaptic antagonist potency at alpha-2 adrenergic receptor in rat or mouse vas deferens relative to compound 5 (RX781094); type: functional, tissue-based
Method in brief: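 Prostatic halves of rat vas deferens (male Sprague–Dawley rats, 200–250 g; Krebs, 30 °C, 95% O2/5% CO2; 3-ms, 40 V, 0.1 Hz field pulses) or mouse vas deferens (Mg-free Krebs, 30 °C; 3-ms pulses, 0.1 Hz, 100–140 V) were used, with isometric twitch recording. […] The concentration giving 50% reversal was compared with the RX781094 standard in the same tissue.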

[14] = Ratio of pA2 value against alpha2 to alpha-1 adrenoceptor
Method in brief: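 α2/α1 selectivity was taken as the antilog of the difference between the pA2 values at α2- and α1-adrenoreceptors.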

[15] = biological target: T2, Adrenergic receptor alpha-2 (Rattus norvegicus); test: In vitro presynaptic agonist potency at alpha-2 adrenergic receptor in rat or mouse vas deferens relative to clonidine; IA means inactive; type: functional, tissue-based
Method in brief: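 Field-stimulated rat or mouse vas deferens (Krebs, 30 °C, 95% O2/5% CO2, 3-ms pulses at 0.1 Hz) with isometric twitch recording. […] Standard dose-response curves were run before and after the analogue's curve.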

[16] = Selectivity ratio of presynaptic antagonist potency to postsynaptic antagonist potency; type: functional
Method in brief: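 Selectivity ratio is the antilog of the difference between pA2 values at presynaptic α2- and postsynaptic α1-adrenoreceptors. pA2 values were derived by the Arunlakshana–Schild method, each a mean ± SEM of at least six experiments.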

[17] = In vitro antagonism at Alpha-2 adrenergic receptor in rat or mouse vas deferens relative to RX781094.; type: functional; method in brief: as §2
[18] = biological target: T1, Adrenergic receptor alpha-1 (Rattus norvegicus); test: In vitro postsynaptic antagonist potency at alpha-1 adrenergic receptor in rat anococcygeus relative to compound 5 (RX781094); AG means compound is agonist.; type: functional; conditions: filed as agonist
[19] = biological target: T3, Adenosine receptor A2b (Rattus norvegicus); test: In vitro presynaptic agonist potency at Alpha-2 adrenergic receptor in rat or mouse vas deferens relative to clonidine; type: functional, tissue-based; method in brief: as §1

Nc1noc(C2COc3ccccc3O2)n1 (centres undefined)
Antagonist potency [1]: inactive | Agonist potency [2]: inactive | Agonist potency [3]: 0.0001 | Antagonist potency [4]: inactive

CC(C)c1cccc2c1OCC(C1=NCCN1)O2 (centres undefined)
Agonist potency [5]: 0.5 | Antagonist potency [6]: 1 | Agonist potency [3]: 0.1 | Antagonist potency [7]: inactive

Oc1cc2c(cc1O)OC(C1=NCCN1)CO2 (centres undefined)
Antagonist potency [8]: > 6 | Agonist potency [9]: 0.018 | Antagonist potency [10]: inactive | Agonist potency [3]: 0.0006

CCn1ccnc1CC1COc2ccccc2O1 (centres undefined) [IMILOXAN]
pA2 [11]: 4.85 | Antagonist potency [6]: 0.036 | Agonist potency [2]: inactive | pA2 [12]: 6.98 | Antagonist potency [13]: 0.02 | Selectivity [14]: 135 | Agonist potency [15]: inactive | Selectivity [16]: 0.53

Cc1cccc2c1OCC(C1=NCCN1)O2 (centres undefined)
Agonist potency [5]: 1 | Antagonist potency [17]: 0.13 | Antagonist potency [18]: Agonist | Agonist potency [19]: 0.1
